Measurements published in article PMC4651729 (ACS chemical neuroscience, 2015).
“Also recorded” adds a separate entry of the source. Marks after values point to notes of the source that are not given here.

What was measured:
CD1 mice [1] = experiment: radiant heat tail flick analgesia; assay type: in vivo, mouse; conditions: for tail flick analgesia (CI), ED50 / antinociception in vivo (in words): sc; for tail flick analgesia (CI), ED50: 30 min after dosing, mice, 95% CI or ± SEM; for antinociception in vivo (in words) / fold higher analgesic potency than morphine: tail flick; for fold higher analgesic potency than morphine: systemic (sc)
mouse MOR-1 = mouse MOR-1 (Mus musculus, UniProt P42866); experiment: [125I]BNtxA competition binding, CHO cell membranes, MOR-1; conditions: for Ki: read-out: Ki MOR-1, [125I]BNtxA 0.1 nM, CHO membranes, mouse MOR-1; for fold higher MOR-1 affinity than corresponding 14-OH-epoxymorphinan analog: 6 vs 19, 16 vs 1, 17 vs 20; for selectivity for MOR-1 over 6TM/E11 sites: ratio of Ki
How it was run: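 Mouse MOR-1 clone stably expressed in CHO cells; membranes incubated 90 min at 25 °C in 50 mM potassium phosphate buffer, pH 7.4, with 5 mM MgSO4, no blockers. Filtration through glass-fibre filters, three washes with ice-cold 50 mM Tris-HCl, pH 7.4. Nonspecific binding with 8 μM levallorphan, subtracted from total. Ki by nonlinear regression. Protein measured by Lowry method.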

6TM/E11 = 6TM/E11 (Mus musculus, UniProt P42866); assay type: binding; conditions: for Ki: read-out: Ki 6TM/E11, [125I]BNtxA 0.1 nM, mouse brain, CTAP, DPDPE, U50,488 blockers at 200 nM; for fold lower 6TM/E11 affinity than 1: compared with 1
How it was run: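 Membrane homogenates of whole brain from wild-type mice. Blockers at 200 nM: CTAP for MOR-1, U50,488H for KOR-1 and DPDPE for DOR-1.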

CD1 mice [2] = conditions: cited from earlier work
mouse DOR-1 = mouse DOR-1 (Mus musculus, UniProt P32300); experiment: [125I]BNtxA competition binding, CHO cell membranes, DOR-1; conditions: for Ki: read-out: Ki DOR-1, [125I]BNtxA 0.1 nM, CHO membranes, mouse DOR-1; for fold higher DOR-1 affinity than corresponding 14-OH-epoxymorphinan analog: 6 vs 19, 16 vs 1, 17 vs 20; for selectivity for DOR-1 over 6TM/E11 sites: ratio of Ki
How it was run: (§1)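 Membranes from CHO cells stably expressing the murine receptor clone, with no blockers, were incubated for 90 min at 25 °C in 50 mM potassium phosphate buffer (pH 7.4) with 5 mM MgSO4. Samples were then filtered on glass-fiber filters and washed with ice-cold 50 mM Tris-HCl (pH 7.4). Nonspecific binding was set with levallorphan 8 μM. Ki came from nonlinear regression. The 6TM/E11 comparison used mouse whole-brain membranes with CTAP, U50,488H and DPDPE, each at 200 nM.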

mouse KOR-1 = mouse KOR-1 (Mus musculus, UniProt P33534); experiment: [125I]BNtxA competition binding, CHO cell membranes, KOR-1; conditions: for Ki: read-out: Ki KOR-1, [125I]BNtxA 0.1 nM, CHO membranes, mouse KOR-1; for fold higher KOR-1 affinity than corresponding 14-OH-epoxymorphinan analog: 6 vs 19, 16 vs 1, 17 vs 20; for selectivity for KOR-1 over 6TM/E11 sites: ratio of Ki
How it was run: as §1

KOR-1 = KOR-1 (Mus musculus, UniProt P33534); experiment: [35S]GTPγS binding assay, KOR-1; assay type: biochemical
mice = experiment: conditioned place preference/aversion; assay type: in vivo, mouse; conditions: 2 days; for effect of pretreatment on cocaine-conditioned place preference: 16 1 mg/kg sc 10 min prior to cocaine 10 mg/kg sc; for place conditioning response to drug alone: 16 1 mg/kg sc, morphine 10 mg/kg ip, U50,488 30 mg/kg ip, cocaine 10 mg/kg sc
[3] = doses 30 times the antinociceptive ED50
DOR-1 = DOR-1 (Mus musculus, UniProt P32300)
MOR-1 = MOR-1 (Mus musculus, UniProt P42866)
[4] = tested on: C57BL/6J, MOR-1 KO or KOR-1 KO mice; conditions: C57BL/6J mice, sc

O=C(N[C@@H]1CC[C@@]2(O)[C@H]3Cc4ccc(O)c5c4[C@@]2(CCN3CC2CC2)[C@H]1O5)c1cccc(I)c1 [Compound 1, 3-Iodobenzoyl-β-naltrexamine, reference compound]
tail flick analgesia (CI), ED50 (CD1 mice [1]): 0.39 (0.15, 0.58) mg/kg | Ki (mouse MOR-1): 0.11 ± 0.02 nM | Ki (6TM/E11): 0.16 ± 0.04 nM | antinociception ED50 (CD1 mice [2]; introduction): 0.39 mg/kg | Ki (mouse DOR-1): 0.24 ± 0.05 nM | Ki (mouse KOR-1): 0.03 ± 0.001 nM

COc1ccc2c3c1O[C@H]1[C@H](NC(=O)c4cccc(I)c4)C=C[C@H]4[C@@H](C2)N(C)CC[C@@]341 [Compound 5, 17-Methyl-3-methoxy-4,5α-epoxy-7,8-en-6-β-[(3′-iodo)-benzamido]-morphinan]
tail flick analgesia (CI), ED50 (CD1 mice [1]): >10 mg/kg | Ki (mouse MOR-1): 1.2 ± 0.48 nM | Ki (6TM/E11): 61 ± 7.7 nM | Ki (mouse DOR-1): 49 ± 6.4 nM | Ki (mouse KOR-1): 10 ± 3.5 nM

CN1CC[C@]23c4c5ccc(O)c4O[C@H]2[C@H](NC(=O)c2cccc(I)c2)C=C[C@H]3[C@H]1C5 [Compound 6, 17-Methyl-3-hydroxy-4,5α-epoxy-7,8-en-6-β-[(3′-iodo)-benzamido]-morphinan]
tail flick analgesia (CI), ED50 (CD1 mice [1]): 6.31 (4.6, 8.5) mg/kg | antinociception in vivo (in words) (CD1 mice [1]): potent antinociception | fold higher MOR-1 affinity than corresponding 14-OH-epoxymorphinan analog (mouse MOR-1): 26 fold | Ki (mouse MOR-1): 0.037 ± 0.0051 nM | Ki (6TM/E11): 27 ± 18 nM | fold higher DOR-1 affinity than corresponding 14-OH-epoxymorphinan analog (mouse DOR-1): 3 fold | Ki (mouse DOR-1): 0.88 ± 0.08 nM | fold higher KOR-1 affinity than corresponding 14-OH-epoxymorphinan analog (mouse KOR-1): 224 fold | Ki (mouse KOR-1): 0.21 ± 0.046 nM

O=C(N[C@@H]1C=C[C@H]2[C@H]3Cc4ccc(O)c5c4[C@@]2(CCN3CCc2ccccc2)[C@H]1O5)c1cccc(I)c1 [Compound 15, 17-Phenethyl-3-hydroxy-4,5α-epoxy-7,8-en-6-β-[(3′-iodo)-benzamido]-morphinan]
tail flick analgesia (CI), ED50 (CD1 mice [1]): 1.3 (1.03, 2.2) mg/kg | fold higher analgesic potency than morphine (CD1 mice [1]): ~ 3 fold | selectivity for MOR-1 over 6TM/E11 sites (mouse MOR-1): 159 fold | Ki (mouse MOR-1): 0.088 ± 0.028 nM | Ki (6TM/E11): 14 ± 3.2 nM | selectivity for DOR-1 over 6TM/E11 sites (mouse DOR-1): 108 fold | Ki (mouse DOR-1): 0.13 ± 0.032 nM | selectivity for KOR-1 over 6TM/E11 sites (mouse KOR-1): 100 fold | Ki (mouse KOR-1): 0.14 ± 0.022 nM

O=C(N[C@@H]1C=C[C@H]2[C@H]3Cc4ccc(O)c5c4[C@@]2(CCN3CC2CC2)[C@H]1O5)c1cccc(I)c1 [Compound 16, 17-Cyclopropylmethyl-3-hydroxy-4,5α-epoxy-7,8-en-6-β-[(3′-iodo)benzamido]-morphinan]
agonist efficacy at KOR-1 (in words) (KOR-1; [35S]GTPγS): full agonist eficacy | EC50 (KOR-1; read-out: EC50 KOR-1, [35S]GTPγS stimulation): 0.027 ± 0.002 nM | Emax (% stimulation) KOR-1 (KOR-1; relative to U50,488H at 100 nM): 104 ± 2.3 % stimulation | effect of pretreatment on cocaine-conditioned place preference (mice; listed as 16 (MP1104)): prevented significant place preference produced by cocaine; also recorded: prevented cocaine-conditioned place preference; also recorded: abolished cocaine preference; also recorded: effectively blocked cocaine-conditioned place preference | effect of pretreatment on cocaine-conditioned place preference (mice; listed as MP1104): prevented the reward behavior associated with cocaine | place conditioning response to drug alone (mice; listed as 16 (MP1104)): neither conditioned place preference nor aversion; also recorded: did not produce conditioned place preference or aversion; also recorded: produced neither preference nor aversion; also recorded: lacks rewarding and dysphoric properties | place conditioning response to drug alone (mice; listed as MP1104): did not cause place aversion or preference | seizures [3]: not observed to produce seizures | agonist efficacy at DOR-1 (in words) (DOR-1; [35S]GTPγS): full agonist eficacy | EC50 (DOR-1; read-out: EC50 DOR-1, [35S]GTPγS stimulation): 0.41 ± 0.11 nM | Emax (% stimulation) DOR-1 (DOR-1; relative to DPDPE at 100 nM): 88 ± 0.38 % stimulation | antinociception after pretreatment with NOP antagonist J-113,397 (CD1 mice [1]; CD1 mice, 16 0.5 mg/kg sc, J-113,397 30 mg/kg sc 15 min before, listed as 16 (MP1104)): No change in the antinociceptive efiect; also recorded: insensitive | antinociception after pretreatment with DOR-1 antagonist NTI (CD1 mice [1]; CD1 mice, 16 0.5 mg/kg sc, NTI 20 mg/kg sc 15 min before, listed as 16 (MP1104)): attenuated the antinociceptive effects; also recorded: partially antagonized | antinociception after pretreatment with both norBNI and NTI (CD1 mice [1]; CD1 mice, 16 0.5 mg/kg sc, listed as 16 (MP1104)): fully prevented antinociception; also recorded: eliminated the antinociceptive response | antinociception after pretreatment with KOR-1 antagonist norBNI (CD1 mice [1]; CD1 mice, 16 0.5 mg/kg sc, norBNI 10 mg/kg sc 24 h before, listed as 16 (MP1104)): attenuated the antinociceptive effects; also recorded: partially antagonized | antinociception after pretreatment with MOR-1 antagonist β-FNA (CD1 mice [1]; CD1 mice, 16 0.5 mg/kg sc, β-FNA 40 mg/kg sc 24 h before, listed as 16 (MP1104)): did not alter anti-nociception; also recorded: insensitive | tail flick analgesia (CI), ED50 (CD1 mice [1]): 0.33 ± 0.09 mg/kg | fold higher analgesic potency than morphine (CD1 mice [1]; listed as 16 (MP1104)): 15 fold | fold higher analgesic potency than morphine (CD1 mice [1]; listed as MP1104): approximately 15 fold | fold higher MOR-1 affinity than corresponding 14-OH-epoxymorphinan analog (mouse MOR-1): 5 fold | selectivity for MOR-1 over 6TM/E11 sites (mouse MOR-1): 22 fold | Ki (mouse MOR-1): 0.021 ± 0.0034 nM | fold lower 6TM/E11 affinity than 1 (6TM/E11): 3 fold | Ki (6TM/E11): 0.47 ± 0.009 nM | agonist efficacy at MOR-1 (in words) (MOR-1; [35S]GTPγS, listed as 16 (MP1104)): full agonist eficacy; also recorded: full agonism | EC50 (MOR-1; read-out: EC50 MOR-1, [35S]GTPγS stimulation): 0.21 ± 0.03 nM | Emax (% stimulation) MOR-1 (MOR-1; relative to DAMGO at 100 nM): 103 ± 2.5 % stimulation | fold higher DOR-1 affinity than corresponding 14-OH-epoxymorphinan analog (mouse DOR-1): 3 fold | selectivity for DOR-1 over 6TM/E11 sites (mouse DOR-1): 6 fold | Ki (mouse DOR-1): 0.08 ± 0.019 nM | antinociception ED50 (95% confidence interval) [4]: 0.22 (0.17–0.29) mg/kg | fold higher KOR-1 affinity than corresponding 14-OH-epoxymorphinan analog (mouse KOR-1): 4.7 fold | selectivity for KOR-1 over 6TM/E11 sites (mouse KOR-1): 73 fold | Ki (mouse KOR-1): 0.0064 ± 0.002 nM

C=CCN1CC[C@]23c4c5ccc(O)c4O[C@H]2[C@H](NC(=O)c2cccc(I)c2)C=C[C@H]3[C@H]1C5 [Compound 17, 17-Allyl-3-hydroxy-4,5α-epoxy-7,8-en-6-β-[(3′-iodo)benzamido]-morphinan]
tail flick analgesia (CI), ED50 (CD1 mice [1]): 0.53 (0.45, 0.59) mg/kg | antinociception in vivo (in words) (CD1 mice [1]): equipotent to both 1 and 20 | fold higher MOR-1 affinity than corresponding 14-OH-epoxymorphinan analog (mouse MOR-1): 6.5 fold | selectivity for MOR-1 over 6TM/E11 sites (mouse MOR-1): 23 fold | Ki (mouse MOR-1): 0.034 ± 0.006 nM | fold lower 6TM/E11 affinity than 1 (6TM/E11): 4.9 fold | fold lower 6TM/E11 affinity than 20 (6TM/E11; compared with 20): 3.1 fold | Ki (6TM/E11): 0.78 ± 0.1 nM | fold higher DOR-1 affinity than corresponding 14-OH-epoxymorphinan analog (mouse DOR-1): 6.7 fold | selectivity for DOR-1 over 6TM/E11 sites (mouse DOR-1): 2 fold | Ki (mouse DOR-1): 0.39 ± 0.0041 nM | fold higher KOR-1 affinity than corresponding 14-OH-epoxymorphinan analog (mouse KOR-1): 3.6 fold | selectivity for KOR-1 over 6TM/E11 sites (mouse KOR-1): 35 fold | Ki (mouse KOR-1): 0.022 ± 0.0043 nM

COC(=O)[C@H]1[C@@H](OC(=O)c2ccccc2)C[C@@H]2CC[C@H]1N2C [cocaine, reference compound]
place conditioning response to drug alone (mice): significant place preference

CN1CC[C@]23c4c5ccc(O)c4O[C@H]2[C@@H](O)C=C[C@H]3[C@H]1C5 [morphine, reference compound]
place conditioning response to drug alone (mice): significant conditioned place preference | tail flick analgesia, ED50 (CD1 mice [2]): 4.96 ± 0.96^f mg/kg
